Experiments:
SK-MEL-28 [1] = assay: Cytotoxicity against human SK-MEL-28 cells
DU-145 = assay: Cytotoxicity against human DU145 cells after 48 hrs by SRB assay; format: functional, cell-based; conditions: Homo sapiens, DU-145, 48 h; for CC50: read-out: LC50 (the source's name)
In short: (§1)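 Cells grown in RPMI 1640 with 10% FBS and penicillin/streptomycin at 37 °C and 5% CO₂, trypsinized, then seeded at 5 × 10³/well. After 18 h drug-free attachment, samples in DMSO/EtOH/PBS (0.5:0.5:99) were added for 48 h continuous exposure. Cells were fixed with cold TCA (1 h, 4 °C) and stained with SRB (10 min). Tris-solubilized stain read at 490 nm. Triplicate wells, mean ± SD; GI₅₀ derived.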

HT-29 = assay: Cytotoxicity against human HT29 cells after 48 hrs by SRB assay; format: functional, cell-based; conditions: Homo sapiens, HT-29, 48 h; for CC50: read-out: LC50 (the source's name)
In short: as §1

A549 = assay: Cytotoxicity against human A549 cells after 48 hrs by SRB assay; format: functional, cell-based; conditions: Homo sapiens, A549, 48 h
In short: as §1

SK-BR-3 = assay: Cytotoxicity against human SKBR3 cells after 48 hrs by SRB assay; format: functional; conditions: SK-BR-3, 48 h; for CC50: read-out: LC50 (the source's name); for GI50: read-out: GI50
In short: as §1

SK-MEL-28 [2] = assay: Cytotoxicity against human SK-MEL-28 cells after 48 hrs by SRB assay; format: functional, cell-based; conditions: Homo sapiens, SK-MEL-28, 48 h; for CC50: read-out: LC50 (the source's name)
In short: as §1

[3] = Cytotoxicity against human IGROV cells after 48 hrs by SRB assay; format: functional; conditions: for CC50: read-out: LC50 (the source's name); for GI50: read-out: GI50
In short: as §1

HeLa = assay: Cytotoxicity against human HeLa cells after 48 hrs by SRB assay; format: functional; conditions: for CC50: read-out: LC50 (the source's name)
In short: as §1

K562 = assay: Cytotoxicity against human K562 cells after 48 hrs by SRB assay; format: functional; conditions: K562, 48 h; for CC50: read-out: LC50 (the source's name)
In short: as §1

LoVo [4] = assay: Cytotoxicity against human LoVo cells after 48 hrs by SRB assay; format: functional; conditions: for CC50: read-out: LC50 (the source's name)
[5] = Cytotoxicity against human IGROV-ET cells after 48 hrs by SRB assay; format: functional; conditions: for CC50: read-out: LC50 (the source's name); for GI50: read-out: GI50
In short: as §1

PANC-1 = assay: Cytotoxicity against human PANC1 cells after 48 hrs by SRB assay; format: functional; conditions: PANC-1, 48 h; for CC50: read-out: LC50 (the source's name)
In short: as §1

LoVo [6] = assay: Cytotoxicity against human doxorubicin resistant LoVo cells after 48 hrs by SRB assay; format: functional; conditions: for CC50: read-out: LC50 (the source's name)
In short: as §1

LNCaP = assay: Cytotoxicity against human LNcaP cells after 48 hrs by SRB assay; format: functional; conditions: for CC50: read-out: LC50 (the source's name)
In short: as §1

[7] = Cytotoxicity against human HeLa-APL cells after 48 hrs by SRB assay; format: functional
In short: as §1

C/C=C1\NC(=O)[C@H](Cc2ccccc2)NC(=O)[C@@H](C(C)C)NC(=O)[C@@H]([C@H](C)CC)NC(=O)[C@H](NC(=O)[C@H](NC(=O)[C@H]2CCCN2C(=O)[C@H](NC(=O)[C@@H](NC(=O)[C@@H](NC(=O)[C@H](NC(=O)CCCC(C)C)C(C)C)[C@@H](C)O)C(C)C)C(C)C)[C@H](C)CC)[C@H](C)OC(=O)[C@H](C(C)C)NC1=O
IC50 (SK-MEL-28 [1]): 3670 nM | IC50 (DU-145): 3670 nM | IC50 (HT-29): 3670 nM

C/C=C1\NC(=O)[C@H](Cc2ccccc2)NC(=O)[C@@H](C(C)C)NC(=O)[C@@H]([C@H](C)CC)NC(=O)[C@H](NC(=O)[C@H](NC(=O)[C@H](CCCN)NC(=O)[C@H]2CCCN2C(=O)[C@@H](NC(=O)[C@H](NC(=O)[C@@H](NC(=O)[C@H](NC(=O)CCCC(C)C)C(C)C)[C@@H](C)O)C(C)C)C(C)C)[C@H](C)CC)[C@H](C)OC(=O)[C@H](C(C)C)NC1=O
IC50 (SK-MEL-28 [1]): 3390 nM | IC50 (DU-145): 3390 nM | IC50 (A549): 3390 nM | IC50 (HT-29): 3390 nM

C/C=C1\NC(=O)[C@H](Cc2ccccc2)NC(=O)[C@@H](C(C)C)NC(=O)[C@@H]([C@H](C)CC)NC(=O)[C@H](NC(=O)[C@H](NC(=O)[C@H](CCCN)NC(=O)[C@H]2CCCN2C(=O)[C@H](NC(=O)[C@@H](NC(=O)[C@@H](NC(=O)[C@H](NC(=O)CCCN(C)C)C(C)C)[C@@H](C)O)C(C)C)C(C)C)[C@H](C)CC)[C@H](C)OC(=O)[C@H](C(C)C)NC1=O
IC50 (SK-MEL-28 [1]): 6770 nM | IC50 (DU-145): 6770 nM | IC50 (A549): 6770 nM | IC50 (HT-29): 6770 nM

C/C=C1\NC(=O)[C@H](Cc2ccccc2)NC(=O)[C@@H](C(C)C)NC(=O)[C@@H]([C@H](C)CC)NC(=O)[C@H](NC(=O)[C@H](NC(=O)[C@H](CCCN)NC(=O)[C@H]2CCCN2C(=O)[C@H](NC(=O)[C@@H](NC(=O)[C@H](NC(=O)[C@H](NC(=O)CCCC(C)C)C(C)C)[C@@H](C)O)C(C)C)C(C)C)[C@H](C)CC)[C@H](C)OC(=O)[C@H](C(C)C)NC1=O
CC50 (DU-145): 1460 nM | CC50 (SK-BR-3): 1140 nM | CC50 (SK-MEL-28 [2]): 1620 nM | CC50 [3]: 791 nM | LC50 (A549): 1810 nM | CC50 (HeLa): 1920 nM | GI50 (K562): 1930 nM | TGI (K562): 1930 nM | CC50 (K562): 1930 nM | TGI (LoVo [4]): 8960 nM | CC50 (LoVo [4]): 4750 nM | CC50 [5]: 1050 nM | CC50 (PANC-1): 1770 nM | CC50 (LoVo [6]): 22300 nM | CC50 (LNCaP): 1490 nM | LC50 (concentration giving 50% net cell kill) [7]: 1800 nM | CC50 (HT-29): 4710 nM

C/C=C1\NC(=O)[C@H](Cc2ccccc2)NC(=O)[C@@H](C(C)C)NC(=O)[C@@H]([C@H](C)CC)NC(=O)[C@H](NC(=O)[C@H](NC(=O)[C@H](CCCN)NC(=O)[C@H]2CCCN2C(=O)[C@H](NC(=O)[C@H](CCC(=O)O)NC(=O)[C@@H](NC(=O)[C@H](NC(=O)CCCC(C)C)C(C)C)[C@@H](C)O)C(C)C)[C@H](C)CC)[C@H](C)OC(=O)[C@H](C(C)C)NC1=O
CC50 (DU-145): 1660 nM | CC50 (SK-BR-3): 1040 nM | CC50 (SK-MEL-28 [2]): 1820 nM | CC50 [3]: 842 nM | LC50 (A549): 1790 nM | CC50 (HeLa): 1350 nM | CC50 (K562): 1890 nM | CC50 (LoVo [4]): 3860 nM | CC50 [5]: 632 nM | CC50 (PANC-1): 2270 nM | CC50 (LoVo [6]): 3670 nM | CC50 (LNCaP): 1370 nM | LC50 (concentration giving 50% net cell kill) [7]: 1420 nM | CC50 (HT-29): 2330 nM

C/C=C1\NC(=O)[C@H](Cc2ccccc2)NC(=O)[C@@H](C(C)C)NC(=O)[C@@H]([C@H](C)CC)NC(=O)[C@H](NC(=O)[C@H](NC(=O)[C@H](CCCN)NC(=O)[C@H]2CCCN2C(=O)[C@H](NC(=O)[C@@H](NC(=O)[C@@H](NC(=O)[C@H](NC(=O)CCCC(C)C)C(C)C)[C@@H](C)O)[C@@H](C)O)C(C)C)[C@H](C)CC)[C@H](C)OC(=O)[C@H](C(C)C)NC1=O
CC50 (DU-145): 1690 nM | TGI (SK-BR-3): 2430 nM | GI50 (SK-BR-3): 2070 nM | CC50 (SK-BR-3): 1060 nM | CC50 (SK-MEL-28 [2]): 1860 nM | CC50 [3]: 859 nM | LC50 (A549): 1820 nM | CC50 (HeLa): 1380 nM | CC50 (K562): 1930 nM | GI50 (LoVo [4]): 2970 nM | TGI (LoVo [4]): 3350 nM | CC50 (LoVo [4]): 3770 nM | TGI [5]: 1750 nM | GI50 [5]: 1910 nM | CC50 [5]: 644 nM | GI50 (PANC-1): 5510 nM | TGI (PANC-1): 4560 nM | CC50 (PANC-1): 2320 nM | GI50 (LoVo [6]): 2990 nM | TGI (LoVo [6]): 2900 nM | CC50 (LoVo [6]): 2820 nM | CC50 (LNCaP): 1400 nM | LC50 (concentration giving 50% net cell kill) [7]: 1450 nM | GI50 (HT-29): 11000 nM | TGI (HT-29): 8870 nM | CC50 (HT-29): 2370 nM

C/C=C1\NC(=O)[C@H](Cc2ccccc2)NC(=O)[C@@H](C(C)C)NC(=O)[C@@H]([C@H](C)CC)NC(=O)[C@H](NC(=O)[C@H](NC(=O)[C@H](CCCN)NC(=O)[C@H]2CCCN2C(=O)[C@H](NC(=O)[C@@H](NC(=O)[C@@H](NC(=O)[C@H](NC(=O)CCCC(C)C)C(C)C)[C@@H](C)O)C(C)C)C(C)C)[C@H](C)CC)[C@@H](C)OC(=O)[C@H](C(C)C)NC1=O
CC50 (DU-145): 10600 nM | CC50 (SK-BR-3): 1690 nM | CC50 (SK-MEL-28 [2]): 1770 nM | TGI [3]: 106000 nM | GI50 [3]: 73200 nM | CC50 [3]: 72400 nM | LC50 (A549): 1920 nM | CC50 (HeLa): 1910 nM | CC50 (K562): 4420 nM | CC50 (LoVo [4]): 5540 nM | TGI [5]: 4480 nM | GI50 [5]: 3760 nM | CC50 [5]: 2130 nM | CC50 (PANC-1): 8900 nM | GI50 (LoVo [6]): 6030 nM | TGI (LoVo [6]): 7370 nM | CC50 (LoVo [6]): 4080 nM | GI50 (LNCaP): 19300 nM | TGI (LNCaP): 20300 nM | CC50 (LNCaP): 4920 nM | LC50 (concentration giving 50% net cell kill) [7]: 2360 nM | CC50 (HT-29): 3790 nM

C/C=C1\NC(=O)[C@H](Cc2ccccc2)NC(=O)[C@@H](C(C)C)NC(=O)[C@@H]([C@H](C)CC)NC(=O)[C@H](NC(=O)[C@H](NC(=O)[C@H](CCCN)NC(=O)[C@H]2CCCN2C(=O)[C@H](NC(=O)[C@@H](NC(=O)[C@@H](NC(=O)[C@H](NC(=O)CCCC(C)C)C(C)C)[C@@H](C)O)C(C)C)C(C)C)[C@H](C)CC)[C@H](C)OC(=O)[C@H](C(C)C)NC1=O [KAHALALIDE F]
TGI (DU-145): 1720 nM | GI50 (DU-145; read-out: GI50): 931 nM | CC50 (DU-145): 3720 nM | TGI (SK-BR-3): 810 nM | GI50 (SK-BR-3): 363 nM | CC50 (SK-BR-3): 1980 nM | TGI (SK-MEL-28 [2]): 2260 nM | GI50 (SK-MEL-28 [2]; read-out: GI50): 1190 nM | CC50 (SK-MEL-28 [2]): 4500 nM | TGI [3]: 1180 nM | GI50 [3]: 493 nM | CC50 [3]: 3220 nM | LC50 (A549): 4520 nM | TGI (A549): 2200 nM | GI50 (A549; read-out: GI50): 1160 nM | GI50 (HeLa): 965 nM | TGI (HeLa): 1970 nM | CC50 (HeLa): 4730 nM | GI50 (K562): 1930 nM | TGI (K562): 3320 nM | CC50 (K562): 5280 nM | GI50 (LoVo [4]): 334 nM | TGI (LoVo [4]): 614 nM | CC50 (LoVo [4]): 1510 nM | TGI [5]: 1300 nM | GI50 [5]: 550 nM | CC50 [5]: 3280 nM | GI50 (PANC-1): 1770 nM | TGI (PANC-1): 3330 nM | CC50 (PANC-1): 5070 nM | GI50 (LoVo [6]): 299 nM | TGI (LoVo [6]): 485 nM | CC50 (LoVo [6]): 1470 nM | GI50 (LNCaP): 960 nM | TGI (LNCaP): 1960 nM | CC50 (LNCaP): 4260 nM | GI50 [7]: 975 nM | LC50 (concentration giving 50% net cell kill) [7]: 4290 nM | TGI [7]: 2020 nM | GI50 (HT-29): 432 nM | TGI (HT-29): 915 nM | CC50 (HT-29): 2240 nM
